# Assay results as given in ChEMBL document CHEMBL3853327 (J Med Chem, 2016).
# Tested on: Human immunodeficiency virus 1
# Test: Antiviral activity against HIV1 3B harboring reverse transcriptase L100I mutant infected in human MT4 cells assessed as protection against virus induced cytotoxicity after 5 days by MTT assay
# Format: functional, cell-based
# Conditions: Human immunodeficiency virus 1, 3B, MT4, 120 h
# Method in brief: (§1)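 MTT cytopathicity assay in MT-4 cells (6 × 10^5 cells/mL). Compounds serially diluted 5-fold in triplicate wells, run in parallel on infected and mock-infected cells. Virus added at 100−300 CCID50 per well. Viability read spectrophotometrically at 540 and 690 nm after 5 days, using the median OD of three wells. EC50 is the concentration giving 50% protection from viral cytopathogenicity.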
row,Compound,EC50
1,Cc1cc(C#N)cc(C)c1Oc1nc(NC2CCN(Cc3ccc(C(N)=O)cc3)CC2)nc2ccsc12,10.8 nM
2,Cc1cc(C#N)cc(C)c1Oc1nc(NC2CCN(Cc3ccc(S(C)(=O)=O)cc3)CC2)nc2ccsc12,73 nM

# Tested on: Human immunodeficiency virus 1
# Test: Antiviral activity against HIV1 3B harboring reverse transcriptase K103N mutant infected in human MT4 cells assessed as protection against virus induced cytotoxicity after 5 days by MTT assay
# Format: functional, cell-based
# Conditions: Human immunodeficiency virus 1, 3B, MT4, 120 h
# Method in brief: as §1
row,Compound,EC50
1,Cc1cc(C#N)cc(C)c1Oc1nc(NC2CCN(Cc3ccc(C(N)=O)cc3)CC2)nc2ccsc12,1.8 nM
2,Cc1cc(C#N)cc(C)c1Oc1nc(NC2CCN(Cc3ccc(S(C)(=O)=O)cc3)CC2)nc2ccsc12,12 nM

# Tested on: not listed separately
# Test: Selectivity index, ratio of CC50 for human mock-infected MT4 cells to EC50 for HIV1 3B harboring reverse transcriptase L100I mutant infected in human MT4 cells
# Format: toxicity, cell-based
# Conditions: MT4 cells (mock-infected for CC50, HIV-1 infected for EC50)
# Method in brief: (§2)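 Selectivity index is CC50/EC50. CC50 is the concentration that reduces OD540 of mock-infected MT-4 cells by 50% in the 5-day MTT assay. EC50 is the 50% protection from virus-induced cytopathicity, measured in parallel on infected wells.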
row,Compound,selectivity ratio
1,Cc1cc(C#N)cc(C)c1Oc1nc(NC2CCN(Cc3ccc(C(N)=O)cc3)CC2)nc2ccsc12,8760
2,Cc1cc(C#N)cc(C)c1Oc1nc(NC2CCN(Cc3ccc(S(C)(=O)=O)cc3)CC2)nc2ccsc12,306

# Tested on: not listed separately
# Test: Selectivity index, ratio of CC50 for human mock-infected MT4 cells to EC50 for wild type HIV1 3B harboring reverse transcriptase infected in human MT4 cells
# Format: toxicity, cell-based
# Conditions: MT4 cells (mock-infected for CC50, HIV-1 infected for EC50)
# Method in brief: as §2
row,Compound,selectivity ratio
1,Cc1cc(C#N)cc(C)c1Oc1nc(NC2CCN(Cc3ccc(C(N)=O)cc3)CC2)nc2ccsc12,66900
2,Cc1cc(C#N)cc(C)c1Oc1nc(NC2CCN(Cc3ccc(S(C)(=O)=O)cc3)CC2)nc2ccsc12,1000

# Tested on: not listed separately
# Test: Cytotoxicity against human mock-infected MT4 cells assessed as reduction in cell viability after 5 days by MTT assay
# Format: toxicity, cell-based
# Conditions: not given
# Method in brief: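 Mock-infected MT-4 cells (6 × 10^5 cells/mL at seeding) with serial 5-fold compound dilutions in triplicate wells. Viability read by MTT after 5 days, absorbance at 540 and 690 nm, median OD of three wells. CC50 is the concentration reducing OD540 of mock-infected cells by 50%.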
row,Compound,CC50 at 120 h
1,Cc1cc(C#N)cc(C)c1Oc1nc(NC2CCN(Cc3ccc(C(N)=O)cc3)CC2)nc2ccsc12,95400 nM
2,Cc1cc(C#N)cc(C)c1Oc1nc(NC2CCN(Cc3ccc(S(C)(=O)=O)cc3)CC2)nc2ccsc12,22300 nM

# Biological target: Human immunodeficiency virus type 1 reverse transcriptase (Human immunodeficiency virus 1, UniProt Q72547, K103N/Y181C)
# Test: Inhibition of recombinant HIV1 reverse transcriptase K103N/Y181C double mutant using DIG-dUTP/biotin-dUTP/dTTP assessed as suppression of biotin-dUTP incorporation after 1 hr by ELISA
# Conditions: not given
row,Compound,IC50
1,Cc1cc(C#N)cc(C)c1Oc1nc(NC2CCN(Cc3ccc(S(C)(=O)=O)cc3)CC2)nc2ccsc12,2830 nM

# Tested on: Human immunodeficiency virus 1
# Test: Potency index, ratio of ETV EC50 to compound EC50 for HIV1 3B harboring reverse transcriptase YI88L mutant infected in human MT4 cells
# Format: functional
# Conditions: not given
row,Compound,Ratio EC50
1,Cc1cc(C#N)cc(C)c1Oc1nc(NC2CCN(Cc3ccc(C(N)=O)cc3)CC2)nc2ccsc12,2

# Tested on: not listed separately
# Test: Selectivity index, ratio of CC50 for human mock-infected MT4 cells to EC50 for HIV1 3B harboring reverse transcriptase F227L/V106A double mutant infected in human MT4 cells
# Format: toxicity, cell-based
# Conditions: MT4 cells (mock-infected for CC50, HIV-1 infected for EC50)
# Method in brief: as §2
row,Compound,selectivity ratio
1,Cc1cc(C#N)cc(C)c1Oc1nc(NC2CCN(Cc3ccc(C(N)=O)cc3)CC2)nc2ccsc12,8860
2,Cc1cc(C#N)cc(C)c1Oc1nc(NC2CCN(Cc3ccc(S(C)(=O)=O)cc3)CC2)nc2ccsc12,507

# Tested on: Human immunodeficiency virus 1
# Test: Potency index, ratio of ETV EC50 to compound EC50 for HIV1 3B harboring reverse transcriptase E138K mutant infected in human MT4 cells
# Format: functional
# Conditions: not given
row,Compound,Ratio EC50
1,Cc1cc(C#N)cc(C)c1Oc1nc(NC2CCN(Cc3ccc(C(N)=O)cc3)CC2)nc2ccsc12,2

# Tested on: Human immunodeficiency virus 1
# Test: Antiviral activity against HIV1 3B harboring reverse transcriptase Y181C mutant infected in human MT4 cells assessed as protection against virus induced cytotoxicity after 5 days by MTT assay
# Format: functional, cell-based
# Conditions: Human immunodeficiency virus 1, 3B, MT4, 120 h
# Method in brief: as §1, with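 “wells.” for “wells. EC50 is the concentration giving 50% protection from viral cytopathogenicity.”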
row,Compound,EC50
1,Cc1cc(C#N)cc(C)c1Oc1nc(NC2CCN(Cc3ccc(C(N)=O)cc3)CC2)nc2ccsc12,5.3 nM
2,Cc1cc(C#N)cc(C)c1Oc1nc(NC2CCN(Cc3ccc(S(C)(=O)=O)cc3)CC2)nc2ccsc12,36 nM

# Tested on: Human immunodeficiency virus 1
# Test: Fold resistance, ratio of IC50 for recombinant HIV1 reverse transcriptase K103N/Y181C double mutant to IC50 for wild type HIV1 reverse transcriptase
# Conditions: not given
# Method in brief: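 Ratio of mutant to WT IC50. Recombinant WT and K103N/Y181C RT were assayed with a kit: template plus DIG-dUTP, biotin-dUTP and dTTP, with or without inhibitor, 1 h at 37 °C. Product was captured on streptavidin, detected with anti-DIG-POD and ABTS, and read at 405 nm. IC50 is the concentration inhibiting biotin-dUTP incorporation by 50%.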
row,Compound,Ratio IC50
1,Cc1cc(C#N)cc(C)c1Oc1nc(NC2CCN(Cc3ccc(S(C)(=O)=O)cc3)CC2)nc2ccsc12,1.87

# Tested on: Human immunodeficiency virus 1
# Test: Antiviral activity against HIV1 3B harboring reverse transcriptase Y188L mutant infected in human MT4 cells assessed as protection against virus induced cytotoxicity after 5 days by MTT assay
# Format: functional, cell-based
# Conditions: Human immunodeficiency virus 1, 3B, MT4, 120 h
# Method in brief: as §1
row,Compound,EC50
1,Cc1cc(C#N)cc(C)c1Oc1nc(NC2CCN(Cc3ccc(C(N)=O)cc3)CC2)nc2ccsc12,8.6 nM
2,Cc1cc(C#N)cc(C)c1Oc1nc(NC2CCN(Cc3ccc(S(C)(=O)=O)cc3)CC2)nc2ccsc12,41 nM

# Biological target: not listed separately
# Test: Inhibition of recombinant wild type HIV1 reverse transcriptase using DIG-dUTP/biotin-dUTP/dTTP assessed as suppression of biotin-dUTP incorporation after 1 hr by ELISA
# Design: species or system Human immunodeficiency virus 1
# Conditions: not given
# Method in brief: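 Recombinant WT HIV-1 RT in a Roche colorimetric kit: template plus DIG-dUTP, biotin-dUTP and dTTP, ±inhibitor, 1 h at 37 °C. Product captured on streptavidin plate 1 h at 37 °C, anti-DIG-POD 1 h at 37 °C, ABTS developed at 25 °C, read at OD405. IC50 is the concentration inhibiting biotin-dUTP incorporation by 50%.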
row,Compound,IC50
1,Cc1cc(C#N)cc(C)c1Oc1nc(NC2CCN(Cc3ccc(S(C)(=O)=O)cc3)CC2)nc2ccsc12,1510 nM

# Tested on: not listed separately
# Test: Selectivity index, ratio of CC50 for human mock-infected MT4 cells to EC50 for HIV1 3B harboring reverse transcriptase Y181C mutant infected in human MT4 cells
# Format: toxicity, cell-based
# Conditions: MT4 cells (mock-infected for CC50, HIV-1 infected for EC50)
# Method in brief: as §2
row,Compound,selectivity ratio
1,Cc1cc(C#N)cc(C)c1Oc1nc(NC2CCN(Cc3ccc(C(N)=O)cc3)CC2)nc2ccsc12,18100
2,Cc1cc(C#N)cc(C)c1Oc1nc(NC2CCN(Cc3ccc(S(C)(=O)=O)cc3)CC2)nc2ccsc12,622

# Tested on: Human immunodeficiency virus 1
# Test: Antiviral activity against wild type HIV1 3B harboring reverse transcriptase infected in human MT4 cells assessed as protection against virus induced cytotoxicity after 5 days by MTT assay
# Format: functional, cell-based
# Conditions: Human immunodeficiency virus 1, 3B, MT4, 120 h
# Method in brief: as §1, with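 “wells.” for “wells. EC50 is the concentration giving 50% protection from viral cytopathogenicity.”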
row,Compound,EC50
1,Cc1cc(C#N)cc(C)c1Oc1nc(NC2CCN(Cc3ccc(C(N)=O)cc3)CC2)nc2ccsc12,1.4 nM
2,Cc1cc(C#N)cc(C)c1Oc1nc(NC2CCN(Cc3ccc(S(C)(=O)=O)cc3)CC2)nc2ccsc12,22.1 nM

# Tested on: Human immunodeficiency virus 1
# Test: Antiviral activity against HIV1 3B harboring reverse transcriptase F227L/V106A double mutant infected in human MT4 cells assessed as protection against virus induced cytotoxicity after 5 days by MTT assay
# Format: functional, cell-based
# Conditions: Human immunodeficiency virus 1, 3B, MT4, 120 h
# Method in brief: as §1
row,Compound,EC50
1,Cc1cc(C#N)cc(C)c1Oc1nc(NC2CCN(Cc3ccc(C(N)=O)cc3)CC2)nc2ccsc12,10.7 nM
2,Cc1cc(C#N)cc(C)c1Oc1nc(NC2CCN(Cc3ccc(S(C)(=O)=O)cc3)CC2)nc2ccsc12,44 nM

# Tested on: Human immunodeficiency virus 1
# Test: Antiviral activity against HIV1 3B harboring reverse transcriptase E138K mutant infected in human MT4 cells assessed as protection against virus induced cytotoxicity after 5 days by MTT assay
# Format: functional, cell-based
# Conditions: Human immunodeficiency virus 1, 3B, MT4, 120 h
# Method in brief: as §1
row,Compound,EC50
1,Cc1cc(C#N)cc(C)c1Oc1nc(NC2CCN(Cc3ccc(C(N)=O)cc3)CC2)nc2ccsc12,4.5 nM
2,Cc1cc(C#N)cc(C)c1Oc1nc(NC2CCN(Cc3ccc(S(C)(=O)=O)cc3)CC2)nc2ccsc12,39 nM

# Tested on: not listed separately
# Test: Selectivity index, ratio of CC50 for human mock-infected MT4 cells to EC50 for HIV1 3B harboring reverse transcriptase K103N mutant infected in human MT4 cells
# Format: toxicity, cell-based
# Conditions: MT4 cells (mock-infected for CC50, HIV-1 infected for EC50)
# Method in brief: as §2
row,Compound,selectivity ratio
1,Cc1cc(C#N)cc(C)c1Oc1nc(NC2CCN(Cc3ccc(C(N)=O)cc3)CC2)nc2ccsc12,53800
2,Cc1cc(C#N)cc(C)c1Oc1nc(NC2CCN(Cc3ccc(S(C)(=O)=O)cc3)CC2)nc2ccsc12,1800

# Tested on: Human immunodeficiency virus 1
# Test: Potency index, ratio of ETV EC50 to compound EC50 for HIV1 3B harboring reverse transcriptase Y181C mutant infected in human MT4 cells
# Format: functional
# Conditions: not given
row,Compound,Ratio EC50
1,Cc1cc(C#N)cc(C)c1Oc1nc(NC2CCN(Cc3ccc(C(N)=O)cc3)CC2)nc2ccsc12,2

# Tested on: not listed separately
# Test: Selectivity index, ratio of CC50 for human mock-infected MT4 cells to EC50 for HIV1 3B harboring reverse transcriptase E138K mutant infected in human MT4 cells
# Format: toxicity, cell-based
# Conditions: MT4 cells (mock-infected for CC50, HIV-1 infected for EC50)
# Method in brief: as §2
row,Compound,selectivity ratio
1,Cc1cc(C#N)cc(C)c1Oc1nc(NC2CCN(Cc3ccc(C(N)=O)cc3)CC2)nc2ccsc12,21300
2,Cc1cc(C#N)cc(C)c1Oc1nc(NC2CCN(Cc3ccc(S(C)(=O)=O)cc3)CC2)nc2ccsc12,566

# Tested on: not listed separately
# Test: Antiviral activity against HIV2 ROD harboring reverse transcriptase infected in human MT4 cells assessed as protection against virus induced cytotoxicity after 5 days by MTT assay
# Format: functional, cell-based, Human immunodeficiency virus type 2 (ISOLATE ROD)
# Conditions: Human immunodeficiency virus 2, MT4, 120 h
# Method in brief: as §1
row,Compound,EC50
1,Cc1cc(C#N)cc(C)c1Oc1nc(NC2CCN(Cc3ccc(C(N)=O)cc3)CC2)nc2ccsc12,> 95400 nM
2,Cc1cc(C#N)cc(C)c1Oc1nc(NC2CCN(Cc3ccc(S(C)(=O)=O)cc3)CC2)nc2ccsc12,> 22300 nM

# Tested on: not listed separately
# Test: Selectivity index, ratio of CC50 for human mock-infected MT4 cells to EC50 for HIV1 RES056 harboring reverse transcriptase K103N/Y181C double mutant infected in human MT4 cells
# Format: toxicity, cell-based
# Conditions: MT4 cells (mock-infected for CC50, HIV-1 infected for EC50)
# Method in brief: as §2
row,Compound,selectivity ratio
1,Cc1cc(C#N)cc(C)c1Oc1nc(NC2CCN(Cc3ccc(C(N)=O)cc3)CC2)nc2ccsc12,1110
2,Cc1cc(C#N)cc(C)c1Oc1nc(NC2CCN(Cc3ccc(S(C)(=O)=O)cc3)CC2)nc2ccsc12,50

# Tested on: not listed separately
# Test: Selectivity index, ratio of CC50 for human mock-infected MT4 cells to EC50 for HIV1 3B harboring reverse transcriptase Y188L mutant infected in human MT4 cells
# Format: toxicity, cell-based
# Conditions: MT4 cells (mock-infected for CC50, HIV-1 infected for EC50)
# Method in brief: as §2
row,Compound,selectivity ratio
1,Cc1cc(C#N)cc(C)c1Oc1nc(NC2CCN(Cc3ccc(C(N)=O)cc3)CC2)nc2ccsc12,11100
2,Cc1cc(C#N)cc(C)c1Oc1nc(NC2CCN(Cc3ccc(S(C)(=O)=O)cc3)CC2)nc2ccsc12,543
